Only some compounds are listed: those with a hit (about 9% of all), similar ones and a draw of the others.
M1 antagonist – M1 muscarinic receptor (rat) antagonism; B-score at 10 µM; CHO-M1 cells, Fluo-4 calcium, ACh EC80 antagonist mode; hits give low values; AID 628; 3.4% of 64,000 active;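 active = calcium fluorescence response, raw or row-and-column corrected B-score, differing from the plate sample mean either way at a set confidence level, mostly lower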
Target sequence (P08482 whole entry, looked up): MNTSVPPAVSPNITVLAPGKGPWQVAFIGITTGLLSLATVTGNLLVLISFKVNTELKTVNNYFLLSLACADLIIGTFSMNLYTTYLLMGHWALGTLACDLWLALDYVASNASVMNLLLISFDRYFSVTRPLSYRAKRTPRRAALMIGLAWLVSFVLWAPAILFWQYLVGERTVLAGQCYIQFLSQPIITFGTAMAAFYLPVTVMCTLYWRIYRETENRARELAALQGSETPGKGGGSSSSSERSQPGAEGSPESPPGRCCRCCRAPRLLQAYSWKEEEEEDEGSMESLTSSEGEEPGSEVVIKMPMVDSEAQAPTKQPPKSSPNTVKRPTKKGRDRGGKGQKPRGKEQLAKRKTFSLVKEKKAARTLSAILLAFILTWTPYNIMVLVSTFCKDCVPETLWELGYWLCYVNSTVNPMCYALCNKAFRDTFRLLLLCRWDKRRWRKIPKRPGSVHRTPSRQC
AP ELISA ortho – alternative pathway complement inhibition, orthogonal assay; Human serum alternative complement pathway, LPS-coated ELISA, C3 deposition; tested in compound mixtures; inhibition, % at 5 µM; AID 1235; 0.08% of 62,000 active;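 active = inhibition above 30% in each of the two pooled mixtures holding the compound, so the lower value exceeds 30%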
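Medium: diluted human serum in Mg2+-EGTA GVB++. Assay system: human serum complement alternative pathway, C3 deposition onto LPS. Also added: Plate-bound LPS. Technique: Anti-C3 ELISA, OD 450 nm. Measure: percent inhibition. Incubation: 1 h at 37 °C. Dosing: 5 µM each compound, pools of ten, 50 µM per pool.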
Htt clearance – compounds clearing mutant huntingtin protein | HeLa Exon1htt(103Q)mCFP, aggregate imaging; zero = plate's median compound well | inhibition, % at 1.5 µM | 0.42% of 47,000 active;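 active = inhibition of aggregate fluorescence above about 70%, also judged a hit by eye on the cell image, limit read from the data, passing the limit was not always enough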;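 note: cells exposed to compound for three days before fixation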
D1 allo mod – allosterically modulates the human D1 dopamine receptor | P21728 | HEK293 D1, CRE-luciferase, dopamine EC30 potentiation; actives deviate in either direction | 5.9% of 58,000 active | B-score at 10 µM;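 active = luminescence count or its row- and column-corrected plate score outside the 99.7% band of the plate's sample wells, on either side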
M1 ag – M1 muscarinic receptor agonism; CHO-M1 cells, Fluo-4 calcium fluorescence, agonist mode; hits give high values; 3% of 64,000 active; B-score at 10 µM; AID 626;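 active = fluorescence rise, raw or as B-score row- and column-corrected plate score, outside the 99.7% band of its plate's samples, either direction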
Of the large screens only hits and unclear results are named; the others gave an inactive call.

CCOc1ccc(-n2cc(C(=O)Nc3cccc(C)n3)c3cc(OC)c(OC)cc3c2=O)cc1	M1 ag 7.6 (no result: Htt clearance)
CS(=O)(=O)N(Cc1ccc(C(=O)NCc2ccco2)cc1)c1ccccc1	M1 antagonist 1.9
Cc1nn(Cc2ccc(C(=O)Nc3ccc(Br)c4cccnc34)o2)c(C)c1Br	none (no result: M1 antagonist, AP ELISA ortho, D1 allo mod, M1 ag)
Cc1cccc(-c2nc3ccccc3c3nncn23)c1	D1 allo mod 14
CC(Oc1ccc(Cl)cc1Cl)C(=O)Nc1ccc(N2CCN(C)CC2)cc1 (centres undefined)	D1 allo mod -4.8
Cc1cc2nc(NC3=NCN(Cc4ccc5c(c4)OCO5)CN3)nc(C)c2cc1C	M1 antagonist -5.1 (no result: Htt clearance, D1 allo mod)
CCOC(=O)C1CCCN(C/C(O)=C(\C#N)c2nc(-c3ccccc3)cs2)C1 (centres undefined)	M1 ag 11
O=C(CCCc1nc(-c2ccccc2)no1)N1CCOCC1	none (no result: Htt clearance)
O=C(CSc1nnc(-c2csc3c2CCCC3)o1)Nc1ccccc1	D1 allo mod -2.3
C=C(C)c1nc(N)nc(N)n1	none
CN(C)c1ccc(/C=N/N2C(=S)SC(C)(C)C2N(O)C(=O)Nc2ccc([N+](=O)[O-])cc2)cc1 (centres undefined)	none (no result: M1 antagonist, AP ELISA ortho, D1 allo mod, M1 ag)
Cc1cc(C(F)F)n2ncc(C(=O)O)c2n1	none (no result: M1 antagonist, AP ELISA ortho, D1 allo mod, M1 ag)
Cc1nn(CC(N)=O)c(=O)c2ccccc12	none (no result: AP ELISA ortho, D1 allo mod)
Cc1ccccc1-n1c(SCc2ccccn2)nc2n[nH]c(C)c2c1=N	none (no result: AP ELISA ortho)
COC(=O)CCn1nnc(-c2cccs2)n1	M1 antagonist 1.7
COc1cc(OC)cc(C(=O)Nc2ccccc2N2CCOCC2)c1	M1 ag 6.5 (no result: Htt clearance)
COc1ccc(OC)c(/C(O)=C/C(=O)C(=O)Nc2ccccc2OC)c1	none (no result: M1 antagonist, AP ELISA ortho, D1 allo mod, M1 ag)
COc1ccc(OC)c(C2/C(=C(\O)c3c(C)nc4ccccn34)C(=O)C(=O)N2CCCN(C)C)c1 (centres undefined)	M1 antagonist 2.4 (no result: Htt clearance)
Cn1c(=O)[nH]c(=O)c2c1nc(N(CCO)Cc1ccccc1)n2CCCc1ccccc1	none (no result: D1 allo mod)
Cc1ccc(C(=O)/C=C/Nc2ccccc2C(N)=O)o1	D1 allo mod -4.1
CC(=O)n1c2ccccc2c2c(C#N)c(N3CCCCC3)sc21	none (no result: Htt clearance)
O=c1oc2c3c4c(cc2cc1-c1nc2ccccc2[nH]1)CCCN4CCC3	M1 antagonist -15, D1 allo mod -2.7, M1 ag 338 (no result: Htt clearance)
COc1ccc(CCn2c(=S)[nH]c3cc(C(=O)NCc4ccco4)ccc3c2=O)cc1OC	M1 ag 3 (no result: D1 allo mod)
CCCCCn1c(N2CCOCC2)nc2c1c(=O)n(CC(N)=O)c(=O)n2C	none
Cc1cc2nc(NC3=NCN(CCN4CCOCC4)CN3)nc(C)c2cc1C	M1 antagonist -5.7 (no result: Htt clearance)
Cn1cc(CC(=O)NCCCN2CCCC2=O)c2ccccc21	none (no result: Htt clearance)
CCCS(=O)(=O)N1CCCC(C(=O)NCCCN(C)c2ccccc2)C1 (centres undefined)	none
Cc1ccc(CNC(=O)CN(C)S(=O)(=O)c2cccc3nsnc23)cc1	none (no result: Htt clearance)
CCCN1C2CCCC1CC(NC(=O)c1ccc(F)cc1)C2 (centres undefined)	D1 allo mod -2.2
O=C(CSCc1ccccc1)Nc1nccs1	none
Cc1sc(NC(=O)c2ccco2)c(C(c2cccnc2)N2CCN(c3ccc(F)cc3)CC2)c1C (centres undefined)	D1 allo mod -3 (no result: Htt clearance)
CC(NC(=O)c1cc2c(=O)n(C)c3ccccc3c2n1C)c1ccc2c(c1)OCCO2 (centres undefined)	D1 allo mod -4.6, M1 ag 4.4 (no result: Htt clearance)
Cc1cc2c(c(=O)n1C)C(Cc1ccccc1)C(C#N)=C(N)O2 (centres undefined)	none (no result: Htt clearance)
O=C(O)C1C2C=CC(C2)C1C(=O)OC1CC2CCC1C2 (centres undefined)	D1 allo mod -4.9 (no result: Htt clearance)
Cc1cccn2c(=O)c3cc(C(=O)N4c5ccccc5CC4C)n(C)c3nc12 (centres undefined)	D1 allo mod -4.8
O=C(CSc1nnnn1-c1cccc2c1CCCC2)N1CCOCC1	M1 antagonist 2.7 (no result: D1 allo mod)
COc1ccc(-c2nc3cc(NC(=O)Cc4ccc(OC)c(OC)c4)ccc3o2)cc1	D1 allo mod -3.9 (no result: Htt clearance)
CCOC(=O)N1CCC(NC(=O)c2cc3ccccn3n2)CC1	none
COC(=O)CCn1nnc(-c2ccc(C(C)C)cc2)n1	D1 allo mod -2.5
CN(CC(=O)Nc1ccc(C#N)cc1)Cc1ccc(Cl)cc1	none (no result: Htt clearance)
CCCC(=O)Nc1ccc(-c2nc3cc(C)c(C)cc3o2)cc1	D1 allo mod -2.4 (no result: Htt clearance)
COCCn1c(SCC(=O)c2ccc(F)cc2)nnc1C(C)C	none (no result: Htt clearance)
Cc1c(Cl)ccc2c1NC(=O)C21NC(CCC(N)=O)[C@H]2C(=O)N(c3ccc(Cl)cc3)C(=O)[C@H]21 (some centres undefined)	M1 antagonist 1.8
O=C(COc1ccc(F)cc1)NCC1CCCO1 (centres undefined)	Htt clearance 71
O=C(OCc1cnc(Cl)s1)c1cccc(Cl)c1Cl	none (no result: M1 antagonist, AP ELISA ortho, D1 allo mod, M1 ag)
C=CCOC(=O)C1CC=CCC1C(=O)Oc1ccc(F)cc1F (centres undefined)	none
COc1ccc(NC(=O)N2CCCC(c3nc(-c4ccc(C(C)C)cc4)no3)C2)cc1 (centres undefined)	none (no result: Htt clearance)
Cc1ccc(NC(=O)N2C(=O)C3(OCCO3)c3ccccc32)cc1	none
COCCSc1ccccc1C(=O)NCc1ccco1	none
Cc1nc(N2CCC(C)CC2)c2c(C)c(C(=O)O)sc2n1	Htt clearance 80
Cc1ccc(-c2nn(C)c(=O)c3ccccc23)cc1S(=O)(=O)NCCN1CCOCC1	none
Cc1c(N=Cc2c(O)n(Cc3ccco3)c(=O)c3ccccc23)c(=O)n(-c2ccccc2)n1C	M1 antagonist -2.8
Cn1c(C(=O)NCCCN2CCN(c3ccccc3F)CC2)cc2c(=O)n(C)c3ccccc3c21	D1 allo mod -2.6 (no result: Htt clearance)
O=c1oc2c(CN3CCCCC3)c(O)ccc2cc1-c1nc2ccccc2[nH]1	M1 antagonist -18, M1 ag 182 (no result: Htt clearance)
CCc1ccc(NC(=O)CSc2nnc(-c3ccccn3)n2C)cc1	none (no result: Htt clearance)
Nc1nc(SCC(=O)N2CCCc3ccccc32)[nH]c(=O)c1-c1ccccc1	Htt clearance 70
Cc1ccc(CNC(=O)CN(Cc2ccccc2)S(C)(=O)=O)cc1	none (no result: M1 antagonist, AP ELISA ortho, D1 allo mod, M1 ag)
CCOC(=O)N1CCN(CC(O)COc2ccccc2C(C)CC)CC1 (centres undefined)	none
CC(=O)c1ccc(NC(=O)c2ccn[nH]2)cc1	D1 allo mod -2.2 (no result: Htt clearance)
CCCn1c2c(c(O)c(C(=O)NCCCN(CC)CC)c1=O)CCCC2	Htt clearance 74 (no result: M1 antagonist, AP ELISA ortho, D1 allo mod, M1 ag)
Nc1cc(OC(=O)c2cccs2)nn1S(=O)(=O)c1ccccc1	D1 allo mod -5.3 (no result: M1 antagonist, M1 ag)
COCCNc1oc(-c2ccc(Cl)cc2)nc1C#N	none (no result: AP ELISA ortho)
CC1(C)Cc2c(oc3ncn4ncnc4c23)CO1	none (no result: AP ELISA ortho, D1 allo mod)
O=C(/C=C/Nc1ccc(F)cc1)c1ccco1	D1 allo mod -7.3
CN(Cc1ccccc1)Cc1c[nH]c2ccccc12	D1 allo mod -4.5 (no result: Htt clearance)
Cc1cc(NC(=O)NC(=O)c2ccc(F)cc2F)n[nH]1	D1 allo mod -3.3
C/C(N)=C(/C#N)C(=O)CSc1nc2ccc(C)cc2[nH]1	D1 allo mod -2.6 (no result: Htt clearance)

High-throughput results from PubChem BioAssay.
